Activity calls are given as the source filed them. No cut-off for these calls is given here.
Tests used:
[1] = target: T1, C-X-C chemokine receptor type 6 (Homo sapiens, UniProt O00574); test: Antagonist activity at Prolink-tagged human CXCR6 receptor assessed as inhibition of CXCL16-induced beta-arrestin recruitment by DiscoveRx cell based assay
Target sequence in this assay (O00574 whole entry): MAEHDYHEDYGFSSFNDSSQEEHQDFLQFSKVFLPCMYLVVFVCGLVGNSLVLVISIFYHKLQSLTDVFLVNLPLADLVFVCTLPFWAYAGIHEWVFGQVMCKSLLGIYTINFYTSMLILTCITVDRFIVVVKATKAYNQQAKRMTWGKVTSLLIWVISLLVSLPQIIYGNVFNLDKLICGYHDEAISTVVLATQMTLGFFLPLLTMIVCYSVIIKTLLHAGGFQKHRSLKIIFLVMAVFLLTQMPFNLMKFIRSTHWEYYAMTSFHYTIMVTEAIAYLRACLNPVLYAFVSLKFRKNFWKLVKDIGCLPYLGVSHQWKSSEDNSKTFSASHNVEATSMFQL

[2] = target: T1, C-X-C chemokine receptor type 6; test: Antagonist activity at Prolink-tagged human CXCR6 receptor assessed as inhibition of forskolin-induced cAMP accumulation by DiscoveRx cell based assay; type: functional
Method in brief: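 Lance Ultra TR-FRET cAMP assay in CXCR6 β-arrestin cells, 500 cells/well in OptiMEM/2% FBS, grown overnight. Compound added, then forskolin (2.5 mM stock) in HBSS/HEPES/BSA/RO-20-1724 with or without 20 nM CXCL16, 30 min at room temperature. Eu-cAMP tracer and ULight anti-cAMP antibody added, read after 30 min. Curve fit with Hill slope 1; ≥2 independent runs.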
Target sequence in this assay (O00574 whole entry): as above

[3] = target: T1, C-X-C chemokine receptor type 6; test: Antagonist activity at Prolink-tagged human CXCR6 receptor assessed as inhibition of CXCL16-induced beta-arrestin recruitment by DiscoveRx cell based assay relative to control; set-up: concentration or dose not given beside the values
Method in brief: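 CXCR6 β-arrestin cells in assay media without G418/hygromycin, 800 cells/well, grown overnight at 37 °C; compounds added acoustically (DMSO ≤0.3%), then 20 nM CXCL16 (final) for 90 min at 37 °C. PathHunter luminescence read. Normalized between CXCL16-alone and no-ligand wells; four-parameter fit with Hill slope fixed at 1; at least two runs on different days, averaged pIC50 ± SD.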
Target sequence in this assay (O00574 whole entry, looked up): as the sequence (O00574 whole entry) above

[4] = target: T1, C-X-C chemokine receptor type 6; test: Inhibition of CXCR6-mediated cell invasion in human SKHEP1 cells after 72 hrs by transwell assay; type: cell-based; conditions: SK-HEP1
Method in brief: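 SK-HEP-1 cells, 100k/well in 0.2% FBS, seeded in upper chamber of a chemotaxis plate coated with matrigel (250 μg/ml). CXCL16 (0.6 μg/ml) in lower chamber; compound in both chambers. Kept at 37 °C, 5% CO2 and imaged hourly in IncuCyte. Migration quantified as confluence from phase-contrast images.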
Target sequence in this assay (O00574 whole entry, looked up): as the sequence (O00574 whole entry) above

[5] = target: T1, C-X-C chemokine receptor type 6; test: Antagonist activity at Prolink-tagged human CXCR6 receptor assessed as inhibition of forskolin-induced cAMP accumulation by DiscoveRx cell based assay relative to control; type: functional; set-up: concentration or dose not given beside the values
Method in brief: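 CXCR6 β-arrestin cells in OptiMEM with 2% FBS, 500 cells/well, grown overnight; compounds added, then forskolin with 20 nM CXCL16 (stock concentrations) in HBSS/HEPES/BSA with RO-20-1724, 30 min at room temperature. cAMP read by LANCE Ultra TR-FRET after a further 30 min. Hill slope fixed at 1; at least two runs on different days, averaged pIC50 ± SD.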
Target sequence in this assay (O00574 whole entry, looked up): as the sequence (O00574 whole entry) above

[6] = target: T2, C-X-C chemokine receptor type 6 (Mus musculus, UniProt Q9EQ16); test: Antagonist activity at mouse CXCR6 by DiscoveRx cell based beta-arrestin assay
T2 sequence (Q9EQ16 whole entry): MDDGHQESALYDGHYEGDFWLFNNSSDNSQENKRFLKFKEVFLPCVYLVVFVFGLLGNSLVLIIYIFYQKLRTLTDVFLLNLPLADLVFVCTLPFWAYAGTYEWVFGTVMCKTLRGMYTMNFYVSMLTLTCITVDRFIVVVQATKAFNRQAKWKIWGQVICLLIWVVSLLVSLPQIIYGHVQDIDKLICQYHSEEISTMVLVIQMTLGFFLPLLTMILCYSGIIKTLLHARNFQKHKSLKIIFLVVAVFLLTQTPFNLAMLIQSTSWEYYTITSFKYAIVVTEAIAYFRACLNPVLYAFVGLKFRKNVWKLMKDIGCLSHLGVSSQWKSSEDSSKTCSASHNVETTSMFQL

[7] = target: T3, C-C chemokine receptor type 6 (Homo sapiens, UniProt P51684); test: Antagonist activity at human CCR6
T3 sequence (P51684 whole entry): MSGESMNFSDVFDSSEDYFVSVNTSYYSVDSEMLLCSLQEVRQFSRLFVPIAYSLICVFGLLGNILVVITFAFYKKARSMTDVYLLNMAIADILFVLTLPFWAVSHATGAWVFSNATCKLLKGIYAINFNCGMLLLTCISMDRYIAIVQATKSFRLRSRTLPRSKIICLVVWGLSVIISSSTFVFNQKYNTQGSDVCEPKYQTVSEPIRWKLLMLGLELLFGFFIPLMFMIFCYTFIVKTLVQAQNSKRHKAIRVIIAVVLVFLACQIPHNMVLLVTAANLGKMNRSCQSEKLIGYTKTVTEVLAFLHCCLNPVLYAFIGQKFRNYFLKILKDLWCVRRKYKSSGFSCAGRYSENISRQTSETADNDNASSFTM

[8] = target: T4, C-X-C chemokine receptor type 5 (Homo sapiens, UniProt P32302); test: Antagonist activity at human CXCR5
T4 sequence (P32302 whole entry): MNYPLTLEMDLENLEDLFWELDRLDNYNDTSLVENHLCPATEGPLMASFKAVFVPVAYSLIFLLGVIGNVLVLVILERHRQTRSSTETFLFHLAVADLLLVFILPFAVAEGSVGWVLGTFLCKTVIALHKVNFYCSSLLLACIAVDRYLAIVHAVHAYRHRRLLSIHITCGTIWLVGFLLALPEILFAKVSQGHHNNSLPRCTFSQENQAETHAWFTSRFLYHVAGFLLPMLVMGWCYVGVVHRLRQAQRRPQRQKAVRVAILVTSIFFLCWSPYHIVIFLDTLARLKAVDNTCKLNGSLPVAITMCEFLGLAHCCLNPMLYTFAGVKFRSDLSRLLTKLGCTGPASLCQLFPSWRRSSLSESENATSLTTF

[9] = target: C-X-C chemokine receptor type 4 (Homo sapiens, UniProt P61073); test: Antagonist activity at human CXCR4
Sequence of C-X-C chemokine receptor type 4 (P61073 whole entry): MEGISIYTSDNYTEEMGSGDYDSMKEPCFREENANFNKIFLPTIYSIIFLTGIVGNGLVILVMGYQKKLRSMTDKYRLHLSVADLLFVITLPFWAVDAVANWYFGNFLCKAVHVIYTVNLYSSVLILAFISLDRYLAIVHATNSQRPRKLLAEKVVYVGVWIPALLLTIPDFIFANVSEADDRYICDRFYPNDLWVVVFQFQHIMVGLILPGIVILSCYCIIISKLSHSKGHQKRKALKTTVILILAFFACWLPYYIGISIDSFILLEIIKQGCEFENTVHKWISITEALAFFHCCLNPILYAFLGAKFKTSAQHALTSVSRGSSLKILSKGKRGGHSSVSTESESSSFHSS

Row | Structure (SMILES) | IC50 [1] | IC50 [2] | inhibition ([3]; concentration not given here) | inhibition [4] | inhibition ([5]; concentration not given here) | inhibition [5] | inhibition [3] | IC50 [6] | IC50 [7] | IC50 [8] | IC50 [9]
1 | COc1cc(C(=O)N[C@@H]2C[C@H]3CCC[C@@H](C2)N3Cc2nc3c(Cl)cccc3s2)cc(OC)c1OC | 0.13 µM | 0.9 µM | 103% | Active | 95% |  |  |  |  |  | 
2 | COc1cc(C(=O)N[C@@H]2C[C@H]3CCC[C@@H](C2)N3Cc2cc3ccccc3[nH]2)cc(OC)c1OC | 23.7 µM | > 50 µM | 64% |  |  | inactive |  |  |  |  | 
3 | COc1cc(C(=O)N[C@@H]2C[C@H]3CCC[C@@H](C2)N3CC(=O)Nc2cccc(Cl)c2)cc(OC)c1OC | 0.41 µM | 4.3 µM | 105% |  | 97% |  |  |  |  |  | 
4 | O=C(CN1[C@@H]2CCC[C@H]1C[C@H](NC(=O)c1ccc3c(c1)OCO3)C2)Nc1ccc(Cl)cc1 | > 40 µM | 5.3 µM |  |  | 84% |  | inactive |  |  |  | 
5 | COc1cc(C(=O)NC2CCN(CC(=O)Nc3ccccc3)CC2)cc(OC)c1OC | > 40 µM | > 40 µM |  |  |  | inactive | inactive |  |  |  | 
6 | COc1cc(C(=O)N[C@@H]2C[C@H]3CCC[C@@H](C2)N3CC(=O)c2nc3ccccc3s2)cc(OC)c1OC | 12.7 µM | > 50 µM | 75% |  |  | inactive |  |  |  |  | 
7 | O=C(CN1[C@@H]2CCC[C@H]1C[C@H](NC(=O)c1ccccc1)C2)Nc1ccccc1 | > 40 µM | > 80 µM |  | inactive |  | inactive | inactive |  |  |  | 
8 | COc1cc(C(=O)N[C@@H]2C[C@H]3CCC[C@@H](C2)N3CC(=O)Nc2ccccc2Cl)cc(OC)c1OC | 0.14 µM | 1.4 µM | 100% |  | 102% |  |  | 18 µM | > 80 µM | > 80 µM | > 80 µM
9 | COc1cccc(CN2[C@@H]3CCC[C@H]2C[C@H](NC(=O)c2cc(OC)c(OC)c(OC)c2)C3)c1 | > 50 µM | > 50 µM |  |  |  | inactive | inactive |  |  |  | 
10 | COc1cc(C(=O)N[C@@H]2C[C@H]3CCC[C@@H](C2)N3CC(=O)Nc2ccc(C)cc2)cc(OC)c1OC | 9.5 µM | > 40 µM | 100% |  |  | inactive |  |  |  |  | 
11 | COc1cc(C(=O)N[C@@H]2C[C@H]3CCC[C@@H](C2)N3CC(=O)Nc2c(C)cccc2C)cc(OC)c1OC | > 40 µM | > 40 µM |  |  |  | inactive | inactive |  |  |  | 
12 | COc1cccc(C(=O)N[C@@H]2C[C@H]3CCC[C@@H](C2)N3CC(=O)Nc2ccc(Cl)cc2)c1 | > 40 µM | 14.5 µM |  |  | 87% |  | inactive |  |  |  | 
13 | COc1cc(C(=O)N[C@@H]2C[C@H]3CCC[C@@H](C2)N3Cc2nc3c(OC)cccc3s2)cc(OC)c1OC | 3.1 µM | > 50 µM | 86% |  |  | inactive |  |  |  |  | 
14 | COc1cc(C(=O)N[C@@H]2C[C@H]3CCC[C@@H](C2)N3Cc2nc3ccc(Cl)cc3s2)cc(OC)c1OC | 0.27 µM | 14 µM | 103% |  | 83% |  |  |  |  |  | 
15 | COc1cc(C(=O)N[C@@H]2C[C@H]3CCC[C@@H](C2)N3CC(=O)Nc2cc(C)ccc2C)cc(OC)c1OC | 0.61 µM | 16.5 µM | 105% |  | 108% |  |  |  |  |  | 
16 | COc1ccc(C(=O)N[C@@H]2C[C@H]3CCC[C@@H](C2)N3CC(=O)Nc2ccc(Cl)cc2)cc1 | > 40 µM | 5.9 µM |  |  | 94% |  | inactive |  |  |  | 
17 | COc1cc(C(=O)N[C@@H]2C[C@H]3CCC[C@@H](C2)N3CC(=O)Nc2ccccc2)cc(OC)c1OC | 5.8 µM | 30.6 µM | 65% |  | 86% |  |  |  |  |  | 
18 | COc1ccc(C(=O)N[C@@H]2C[C@H]3CCC[C@@H](C2)N3CC(=O)Nc2ccc(Cl)cc2)cc1OC | > 40 µM | > 40 µM |  |  |  | inactive | inactive |  |  |  | 
19 | COc1cc(C(=O)N[C@@H]2C[C@H]3CCC[C@@H](C2)N3CC(=O)Nc2ccc(Cl)cc2)cc(OC)c1OC | 1.5 µM | 14.2 µM | 101% |  | 93% |  |  |  |  |  | 
20 | COc1cc(C(=O)N[C@@H]2C[C@H]3CCC[C@@H](C2)N3CC(=O)Nc2ccccc2F)cc(OC)c1OC | 0.62 µM | 6.5 µM | 103% |  | 99% |  |  |  |  |  | 

Reference: ChEMBL document CHEMBL4610036, “Discovery of small molecule antagonists of chemokine receptor CXCR6 that arrest tumor growth in SK-HEP-1 mouse xenografts as a model of hepatocellular carcinoma” (Bioorg Med Chem Lett, 2020)
